Experimental data published in ChEMBL document CHEMBL5329176, “Design, synthesis, and biological evaluation of novel pyrimidin-2-amine derivatives as potent PLK4 inhibitors” (RSC Med Chem, 2023).

Assays:
[1] = target: T1, Serine/threonine-protein kinase PLK4 (Homo sapiens, UniProt O00444); assay: Inhibition of human recombinant PLK4 incubated for 1 hrs by LanthaScreen Eu kinase FRET assay
T1 sequence (O00444 whole entry): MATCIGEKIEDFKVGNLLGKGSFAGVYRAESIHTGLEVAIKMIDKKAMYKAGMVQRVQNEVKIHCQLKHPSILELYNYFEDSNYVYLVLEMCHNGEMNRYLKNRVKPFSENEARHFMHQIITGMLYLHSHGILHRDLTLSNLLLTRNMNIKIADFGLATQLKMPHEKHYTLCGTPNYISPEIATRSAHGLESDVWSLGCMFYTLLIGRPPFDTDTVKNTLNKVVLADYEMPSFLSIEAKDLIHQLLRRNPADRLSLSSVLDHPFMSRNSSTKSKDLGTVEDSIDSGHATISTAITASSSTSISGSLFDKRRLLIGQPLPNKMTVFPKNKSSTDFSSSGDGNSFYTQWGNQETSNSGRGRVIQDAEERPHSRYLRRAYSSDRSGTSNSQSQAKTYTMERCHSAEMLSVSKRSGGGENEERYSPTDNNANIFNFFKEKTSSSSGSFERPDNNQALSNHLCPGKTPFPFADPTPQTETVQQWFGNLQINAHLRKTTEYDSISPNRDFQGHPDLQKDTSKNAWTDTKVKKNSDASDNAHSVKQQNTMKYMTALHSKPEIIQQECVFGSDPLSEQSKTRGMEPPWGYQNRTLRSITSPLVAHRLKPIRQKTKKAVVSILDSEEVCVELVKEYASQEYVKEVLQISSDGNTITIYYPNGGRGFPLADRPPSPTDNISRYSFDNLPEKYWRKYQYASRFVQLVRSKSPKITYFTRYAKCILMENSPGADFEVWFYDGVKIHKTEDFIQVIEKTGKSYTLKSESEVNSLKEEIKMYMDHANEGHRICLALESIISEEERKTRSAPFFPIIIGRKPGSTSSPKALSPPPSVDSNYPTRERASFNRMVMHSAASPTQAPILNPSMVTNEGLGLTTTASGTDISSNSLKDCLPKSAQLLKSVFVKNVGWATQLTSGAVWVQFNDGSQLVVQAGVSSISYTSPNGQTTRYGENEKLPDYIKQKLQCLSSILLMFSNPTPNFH

[2] = Metabolic stability in human liver microsomes assessed as half life in presence of NADPH as co-foctor incubated for 60 mins by LC-MS/MS analysis; type: ADME, Microsome
[3] = tested on: MCF7; assay: Antiproliferative activity against human MCF7 cells assessed as cell growth inhibition incubated for 5 days by MTT assay; type: functional, cell-based; conditions: MCF7, 120 h
[4] = Metabolic stability in human liver microsomes assessed as parent compound remaining in presence of NADPH as co-foctor and measured after 60 mins by LC-MS/MS analysis; type: ADME, Microsome; conditions: read-out: Stability
[5] = tested on: MDA-MB-231; assay: Antiproliferative activity against human MDA-MB-231 cells assessed as cell growth inhibition incubated for 5 days by MTT assay; type: functional, cell-based; conditions: MDA-MB-231, 120 h
[6] = Metabolic stability in human liver microsomes assessed as parent compound remaining in absence of NADPH as co-foctor and measured after 60 mins by LC-MS/MS analysis; type: ADME, Microsome; conditions: read-out: Stability
[7] = Metabolic stability in human liver microsomes assessed as intrinsic clearance in presence of NADPH as co-foctor incubated for 60 mins by LC-MS/MS analysis; type: ADME, Microsome; conditions: read-out: CLH
[8] = tested on: BT-474; assay: Antiproliferative activity against human BT-474 cells assessed as cell growth inhibition incubated for 5 days by MTT assay; type: functional, cell-based; conditions: BT-474, 120 h
[9] = target: CYP2C19 (Homo sapiens, UniProt P33261); assay: Inhibition of CYP2C19 in human liver microsomes at 10 uM preincubated for 10 mins followed by NADPH cofactor addition and measured after 10 mins by LC-MS/MS analysis; type: ADME, Microsome; conditions: time 20 min
CYP2C19, sequence (P33261 whole entry, canonical isoform): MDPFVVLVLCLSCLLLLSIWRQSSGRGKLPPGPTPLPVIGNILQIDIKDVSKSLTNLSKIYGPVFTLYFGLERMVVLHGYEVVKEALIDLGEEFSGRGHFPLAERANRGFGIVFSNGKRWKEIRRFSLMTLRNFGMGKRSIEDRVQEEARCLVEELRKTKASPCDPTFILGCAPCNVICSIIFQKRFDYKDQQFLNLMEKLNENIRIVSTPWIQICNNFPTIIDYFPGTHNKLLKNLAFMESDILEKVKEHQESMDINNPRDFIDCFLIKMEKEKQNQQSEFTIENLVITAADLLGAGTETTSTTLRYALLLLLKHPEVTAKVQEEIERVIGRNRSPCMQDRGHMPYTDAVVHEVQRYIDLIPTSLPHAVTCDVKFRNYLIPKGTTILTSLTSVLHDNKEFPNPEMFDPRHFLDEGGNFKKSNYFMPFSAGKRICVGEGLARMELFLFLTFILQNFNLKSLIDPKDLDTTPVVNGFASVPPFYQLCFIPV
In short: (§1)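 Human liver microsome (HLM) incubation with isoform-specific substrate solutions. Test compound was added from a 100× working solution. Mixture was pre-warmed about 10 min at 37 °C, then NADPH cofactor was added and incubated 10 min at 37 °C. The reaction was stopped with cold stop solution, centrifuged at 4000 rpm for 20 min, and the supernatant was diluted and analysed by LC–MS/MS.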

[10] = target: CYP3A4 (Homo sapiens, UniProt P08684); assay: Inhibition of CYP3A4 in human liver microsomes at 10 uM preincubated for 10 mins followed by NADPH cofactor addition and measured after 10 mins by LC-MS/MS analysis; type: ADME, Microsome; conditions: time 20 min; in short: as §1
CYP3A4, sequence (P08684 whole entry): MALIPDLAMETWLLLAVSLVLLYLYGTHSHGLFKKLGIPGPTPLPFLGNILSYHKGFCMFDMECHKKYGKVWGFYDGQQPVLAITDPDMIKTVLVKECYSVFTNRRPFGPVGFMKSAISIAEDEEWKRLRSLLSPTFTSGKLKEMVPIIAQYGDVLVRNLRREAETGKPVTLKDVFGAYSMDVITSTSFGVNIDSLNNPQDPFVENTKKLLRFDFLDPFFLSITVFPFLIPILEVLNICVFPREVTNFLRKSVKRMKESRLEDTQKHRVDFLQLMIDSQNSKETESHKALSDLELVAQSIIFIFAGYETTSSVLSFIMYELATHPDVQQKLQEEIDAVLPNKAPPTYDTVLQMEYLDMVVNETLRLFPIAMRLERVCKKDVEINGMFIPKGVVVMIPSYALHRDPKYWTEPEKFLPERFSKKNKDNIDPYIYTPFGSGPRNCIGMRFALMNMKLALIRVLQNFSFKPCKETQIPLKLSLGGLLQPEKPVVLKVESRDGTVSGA

[11] = Metabolic stability in human plasma assessed as parent compound remaining and measured after 30 mins by LC-MS/MS analysis; type: ADME, cell-free; conditions: read-out: Stability
In short: (§2)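 Pooled frozen plasma was thawed at 37 °C and centrifuged to remove clots. Compound was spiked to a final 2 μM (duplicate) and incubated at 37 °C. At 0, 10, 30, 60 and 120 min, protein was precipitated with acetonitrile stop solution containing tolbutamide and labetalol internal standards. Samples were centrifuged at 4000 rpm and 4 °C, and the supernatant was analysed by LC–MS/MS.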

[12] = target: CYP2D6 (Homo sapiens, UniProt P10635); assay: Inhibition of CYP2D6 in human liver microsomes at 10 uM preincubated for 10 mins followed by NADPH cofactor addition and measured after 10 mins by LC-MS/MS analysis; type: ADME, Microsome; conditions: time 20 min; in short: as §1
CYP2D6, sequence (P10635 whole entry): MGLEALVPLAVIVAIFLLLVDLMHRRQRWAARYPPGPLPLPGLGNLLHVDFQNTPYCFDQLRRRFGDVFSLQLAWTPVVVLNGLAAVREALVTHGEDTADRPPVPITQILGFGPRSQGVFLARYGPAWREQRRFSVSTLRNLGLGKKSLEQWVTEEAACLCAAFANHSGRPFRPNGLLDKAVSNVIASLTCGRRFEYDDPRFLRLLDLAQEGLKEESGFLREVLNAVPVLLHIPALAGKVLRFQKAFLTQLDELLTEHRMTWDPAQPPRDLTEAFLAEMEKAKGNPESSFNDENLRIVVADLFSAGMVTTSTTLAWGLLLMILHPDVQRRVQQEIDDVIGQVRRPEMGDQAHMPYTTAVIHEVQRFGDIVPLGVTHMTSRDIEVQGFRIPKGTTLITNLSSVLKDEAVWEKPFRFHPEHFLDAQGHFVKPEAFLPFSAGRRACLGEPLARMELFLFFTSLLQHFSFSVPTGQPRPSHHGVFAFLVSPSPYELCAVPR

[13] = Metabolic stability in human plasma assessed as parent compound remaining and measured after 0 mins by LC-MS/MS analysis; type: ADME, cell-free; conditions: read-out: Stability; in short: as §2
[14] = target: CYP2C9 (Homo sapiens, UniProt P11712); assay: Inhibition of CYP2C9 in human liver microsomes at 10 uM preincubated for 10 mins followed by NADPH cofactor addition and measured after 10 mins by LC-MS/MS analysis; type: ADME, Microsome; conditions: time 20 min
CYP2C9, sequence (P11712 whole entry): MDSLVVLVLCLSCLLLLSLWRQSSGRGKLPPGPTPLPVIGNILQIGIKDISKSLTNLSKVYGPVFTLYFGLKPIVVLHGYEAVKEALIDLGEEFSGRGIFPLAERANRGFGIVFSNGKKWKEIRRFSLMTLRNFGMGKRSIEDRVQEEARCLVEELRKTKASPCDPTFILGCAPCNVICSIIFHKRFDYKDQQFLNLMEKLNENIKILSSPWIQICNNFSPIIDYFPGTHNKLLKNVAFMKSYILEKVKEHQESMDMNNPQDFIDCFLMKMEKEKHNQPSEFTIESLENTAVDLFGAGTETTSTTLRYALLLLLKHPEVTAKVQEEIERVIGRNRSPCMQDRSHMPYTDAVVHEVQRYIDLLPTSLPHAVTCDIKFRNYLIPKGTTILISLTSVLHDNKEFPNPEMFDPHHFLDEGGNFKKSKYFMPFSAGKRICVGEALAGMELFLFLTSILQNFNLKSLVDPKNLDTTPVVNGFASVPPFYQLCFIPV

[15] = Metabolic stability in human plasma assessed as parent compound remaining and measured after 60 mins by LC-MS/MS analysis; type: ADME, cell-free; conditions: read-out: Stability; in short: as §2
[16] = target: T2, CYP1A2 (Homo sapiens, UniProt P05177); assay: Inhibition of CYP1A2 in human liver microsomes at 10 uM preincubated for 10 mins followed by NADPH cofactor addition and measured after 10 mins by LC-MS/MS analysis; type: ADME, Microsome; conditions: time 20 min; in short: as §1
T2 sequence (P05177 whole entry): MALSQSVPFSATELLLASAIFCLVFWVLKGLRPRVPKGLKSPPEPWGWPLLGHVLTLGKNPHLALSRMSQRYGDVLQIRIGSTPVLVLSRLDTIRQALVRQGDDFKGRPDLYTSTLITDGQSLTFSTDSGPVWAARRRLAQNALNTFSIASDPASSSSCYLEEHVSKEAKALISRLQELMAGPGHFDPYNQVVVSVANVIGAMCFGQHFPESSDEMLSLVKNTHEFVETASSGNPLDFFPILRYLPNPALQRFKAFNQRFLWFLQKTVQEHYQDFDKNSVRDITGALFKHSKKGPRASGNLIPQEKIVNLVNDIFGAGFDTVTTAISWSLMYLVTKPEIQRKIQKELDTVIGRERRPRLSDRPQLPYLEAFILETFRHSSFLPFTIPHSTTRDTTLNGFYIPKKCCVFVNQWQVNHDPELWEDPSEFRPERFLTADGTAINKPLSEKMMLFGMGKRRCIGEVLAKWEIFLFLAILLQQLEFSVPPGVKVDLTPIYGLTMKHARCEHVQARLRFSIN

[17] = Metabolic stability in human plasma assessed as half life and measured upto 120 mins by LC-MS/MS analysis; type: ADME, cell-free; in short: as §2
[18] = Metabolic stability in human plasma assessed as parent compound remaining and measured after 120 mins by LC-MS/MS analysis; type: ADME, cell-free; conditions: read-out: Stability; in short: as §2
[19] = Metabolic stability in human plasma assessed as parent compound remaining and measured after 10 mins by LC-MS/MS analysis; type: ADME, cell-free; conditions: read-out: Stability; in short: as §2

## Nc1ccc(Sc2ccnc(Nc3cccc(CN4CCOCC4)c3)n2)cc1
[1]
  IC50: 137 nM

## Fc1cccc(Sc2ccnc(Nc3ccc(N4CCOCC4)cc3)n2)c1
[1]
  IC50: 79 nM

## Nc1ccc(Sc2ccnc(Nc3ccccc3)n2)cc1
[1]
  IC50: 519 nM

## Fc1ccc(Sc2ccnc(Nc3ccc(N4CCOCC4)cc3)n2)cc1
[1]
  IC50: 198 nM

## Nc1ccc(Sc2ccnc(Nc3ccc(N4CCOCC4)cc3)n2)cc1
[2]
  half-life: 0.972 h
[1]
  IC50: 17 nM
[3]
  IC50: 8720 nM
[4]
  remaining at 1 h: 48.7%
[5]
  IC50: 5110 nM
[6]
  remaining at 1 h: 94.4%
[7]
  microsomal CLint: 23.8 µL/min/mg
[8]
  IC50: > 20000 nM

## Nc1ccc(Sc2ccnc(Nc3ccc(NC4CCOCC4)cc3)n2)cc1
[9]
  inhibition at 10 min, 10 µM: 48.7%
[10]
  inhibition at 10 min, 10 µM: 14.4%
[2]
  half-life: > 2.42 h
[1]
  IC50: 7 nM
[3]
  IC50: 1440 nM
[11]
  remaining at 0.5 h: 114%
[12]
  inhibition at 10 min, 10 µM: 8%
[13]
  remaining at 0 h: 100%
[4]
  remaining at 1 h: 100%
[14]
  inhibition at 10 min, 10 µM: 42.9%
[15]
  remaining at 1 h: 107%
[16]
  inhibition at 10 min, 10 µM: 33.1%
[17]
  half-life: > 4.82 h
[5]
  IC50: 2130 nM
[18]
  remaining at 2 h: 104%
[6]
  remaining at 1 h: 104%
[19]
  remaining at 10 min: 105%
[7]
  microsomal CLint: < 9.6 µL/min/mg
[8]
  IC50: 7810 nM

## c1ccc(CNc2ccnc(Nc3ccc(N4CCOCC4)cc3)n2)cc1
[1]
  IC50: 176 nM

## c1ccc2c(Sc3ccnc(Nc4ccc(N5CCOCC5)cc4)n3)cccc2c1
[1]
  IC50: 177 nM

## Fc1ccccc1Sc1ccnc(Nc2ccc(N3CCOCC3)cc2)n1
[1]
  IC50: 136 nM

## c1cc(Sc2ccnc(Nc3ccc(N4CCOCC4)cc3)n2)c2cccnc2c1
[1]
  IC50: 46 nM
[3]
  IC50: > 20000 nM
[5]
  IC50: 6480 nM
[8]
  IC50: > 20000 nM

## c1ccc(Nc2ccnc(Nc3ccc(N4CCOCC4)cc3)n2)cc1
[1]
  IC50: 65 nM

## CNc1ccc(Sc2ccnc(Nc3ccc(N4CCOCC4)cc3)n2)cc1
[1]
  IC50: 71 nM

## Nc1ccc(Sc2ccnc(Nc3ccc(N4CCNCC4)cc3)n2)cc1
[1]
  IC50: 139 nM

## Clc1cccc(Sc2ccnc(Nc3ccc(N4CCOCC4)cc3)n2)c1
[1]
  IC50: 1430 nM

## Clc1ccc(Sc2ccnc(Nc3ccc(N4CCOCC4)cc3)n2)cc1
[1]
  IC50: 149 nM

## Nc1ccc(Sc2ccnc(Nc3ccc(N4CCSCC4)cc3)n2)cc1
[1]
  IC50: 1100 nM

## c1cc(Sc2ccc3[nH]ncc3c2)nc(Nc2ccc(N3CCOCC3)cc2)n1
[1]
  IC50: 125 nM

## Nc1ccc(Sc2ccnc(Nc3ccc(N4CCOCC4)cc3)n2)cc1F
[1]
  IC50: 56 nM

## Nc1ccc(Sc2ccnc(Nc3ccc(CN4CCOCC4)cc3)n2)cc1
[1]
  IC50: 64 nM

## COC(=O)c1cc(Nc2nccc(Sc3ccc(N)cc3)n2)ccc1NC1CCOCC1
[1]
  IC50: 6620 nM

## CNC(=O)c1ccccc1Sc1ccnc(Nc2ccc(N3CCOCC3)cc2)n1
[1]
  IC50: 102 nM

## Nc1ccc(Sc2ccnc(Nc3ccc(N4CCOCC4)cc3)n2)c(F)c1
[1]
  IC50: 35 nM
[3]
  IC50: 3450 nM
[5]
  IC50: 8080 nM
[8]
  IC50: 9320 nM

## c1ccc(Sc2ccnc(Nc3ccc(N4CCOCC4)cc3)n2)cc1
[1]
  IC50: 31 nM
[3]
  IC50: > 20000 nM
[5]
  IC50: 7570 nM
[8]
  IC50: > 20000 nM

## Nc1cccc(Sc2ccnc(Nc3ccc(N4CCOCC4)cc3)n2)c1
[1]
  IC50: 153 nM

## Nc1ccc(Sc2ccnc(Nc3ccc(NC4CCNCC4)cc3)n2)cc1
[1]
  IC50: 57 nM

## Nc1ccccc1Sc1ccnc(Nc2ccc(N3CCOCC3)cc2)n1
[1]
  IC50: 297 nM

## Nc1ccc(Sc2ccnc(Nc3ccc(C(=O)N4CCOCC4)cc3)n2)cc1
[1]
  IC50: 39 nM
[3]
  IC50: 3860 nM
[5]
  IC50: 4470 nM
[8]
  IC50: 16200 nM

## Clc1ccccc1Sc1ccnc(Nc2ccc(N3CCOCC3)cc2)n1
[1]
  IC50: 142 nM

## CN(C)c1ccc(Sc2ccnc(Nc3ccc(N4CCOCC4)cc3)n2)cc1
[1]
  IC50: 313 nM

## Brc1ccccc1Sc1ccnc(Nc2ccc(N3CCOCC3)cc2)n1
[1]
  IC50: 219 nM

## Nc1ccc(Sc2ccnc(Nc3ccc(NC4CCNC4)cc3)n2)cc1 (stereo unspecified)
[1]
  IC50: 80 nM

## Nc1ccc(Sc2ccnc(Nc3ccc(CN4CCNCC4)cc3)n2)cc1
[1]
  IC50: 379 nM

## Brc1cccc(Sc2ccnc(Nc3ccc(N4CCOCC4)cc3)n2)c1
[1]
  IC50: 2380 nM

## c1ccc(Oc2ccnc(Nc3ccc(N4CCOCC4)cc3)n2)cc1
[1]
  IC50: 81 nM

## Nc1ccc(Sc2ccnc(Nc3cccc(N4CCOCC4)c3)n2)cc1
[1]
  IC50: 45 nM
[3]
  IC50: > 20000 nM
[5]
  IC50: 5150 nM
[8]
  IC50: 12900 nM

## Brc1ccc(Sc2ccnc(Nc3ccc(N4CCOCC4)cc3)n2)cc1
[1]
  IC50: 189 nM
